Source: paper PMC2874265 (Journal of Medicinal Chemistry, 2010)

Legend:
[1] = test system: S. aureus ATCC 29213; experiment: S. aureus MIC, broth microdilution; assay type: cell-based; settings: for S. aureus MIC: S. aureus ATCC 29213, broth microdilution; for MIC: Staphylococcus aureus, ATCC29213, read-out: S. aureus MIC + 2% BSA
Method in brief: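 Broth microdilution MIC per CLSI recommendations against S. aureus ATCC 29213. Protein-shift runs added 2% w/v bovine serum albumin to the assay. End point reproducible within one 2-fold dilution.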

[2] = Mouse intravenous pharmacokinetics; assay type: in vivo
Method in brief: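 Mice dosed intravenously, either 3 mg/kg given individually or 2 mg/kg in a cassette. Plasma sampled at 5, 15, 30, 60, 120, 240 and 480 min and concentrations measured by LC/MS/MS. AUC, C0, CL, T1/2 and V calculated from plasma concentrations.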

[3] = test system: S. aureus (Smith); experiment: Murine septicaemia model of staphylococcal infection; assay type: in vivo; settings: SC, 3, 10, or 30 mg/kg

SMILES	S. aureus MIC [1]	MIC [1] [µg/mL]	other results
CCOc1ccc2sc(COc3ccc(F)c(C(N)=O)c3F)nc2c1 [compound 8b]	submicrogram/mL	0.5	
NC(=O)c1c(F)ccc(OCc2nc3cc(C(F)(F)F)ccc3s2)c1F [8e]	submicrogram/mL		
NC(=O)c1c(F)ccc(OCc2nc3cc(Cl)ccc3s2)c1F [compound 8j]		2	V ([2]; intravenous, 2 mg/kg in a cassette): 5.8 L/kg; AUC ([2]; plasma, iv, 2 mg/kg): 100 ng·h/mL; C0 ([2]; plasma, iv, 2 mg/kg): 500 ng/mL; clearance ([2]; plasma, iv, 2 mg/kg): 315 mL/min/kg; half-life ([2]; plasma, iv, 2 mg/kg): 13 min; survival of infected mice [3]: died on day 2
COc1cc2nc(COc3ccc(F)c(C(N)=O)c3F)sc2nc1Cl [compound 28d]		> 64	
CCCc1ccc2sc(COc3ccc(F)c(C(N)=O)c3F)nc2c1 [compound 11]	submicrogram/mL		
NC(=O)c1c(F)ccc(OCc2nc3cc(Br)ccc3s2)c1F [compound 8d]	submicrogram/mL		
NC(=O)c1c(F)ccc(OCc2nc3cc(-c4ccccc4)ccc3s2)c1F [compound 8a]		4	
